Assay results as given in ChEMBL document CHEMBL3414541, “Discovery of new thienopyrimidinone derivatives displaying antimalarial properties toward both erythrocytic and hepatic stages of Plasmodium” (Eur J Med Chem, 2015).

Experiments:
[1] = tested on: HepG2; assay: (§1) Cytotoxicity against human HepG2 cells assessed as cell viability after 72 hrs by MTT assay; assay type: cell-based; conditions: hepg2, 72 h, 72 h, read-out: CC50
Procedure, shortened: (§2)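 Cells were kept in RPMI with 10% FBS. 5×10^3 cells/well were settled 24 h, then exposed to compound from DMSO (final <0.5%): CHO for 24 h, HepG2 for 72 h, in duplicate. Wells were checked for precipitate. MTT was added for 2 h at 37 °C, formazan dissolved in DMSO, and A570 read (630 nm reference). Viability is % of untreated cells; CC50 from non-linear regression, mean of three experiments.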

[2] = Cytotoxicity against CHO cells assessed as cell viability after 24 hrs by MTT assay; assay type: cell-based, Cricetulus griseus; conditions: chinese hamster; procedure, shortened: as §2
[3] = tested on: Plasmodium falciparum; assay: Antiplasmodial activity against chloroquine-sensitive Plasmodium falciparum 3D7 infected in human erythrocytes assessed as parasite growth inhibition after 72 hrs by SYBR Green I dye-based fluorescence assay; assay type: functional, organism-based
Procedure, shortened: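 Parasites grown in A+ human erythrocytes (2.5% haematocrit) in RPMI 1640 with 25 mM HEPES, 25 mM NaHCO3 and 10% A+ serum, at 37 °C under 6% CO2/14% O2/80% N2. Rings were sorbitol-synchronized. Compounds in DMSO (<0.5% final) were incubated 72 h at 2% haematocrit and 1% parasitaemia. SYBR Green lysis read at ex 497/em 520 nm; duplicates; IC50 from three independent experiments.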

[4] = tested on: Plasmodium falciparum; assay: Antiplasmodial activity against multi-drug resistant Plasmodium falciparum K1 infected in human erythrocytes assessed as parasite growth inhibition after 72 hrs by SYBR Green I dye-based fluorescence assay; assay type: functional, organism-based; conditions: read-out: IC50
[5] = Selectivity index, ratio of CC50 for human HepG2 cells to IC50 for chloroquine-sensitive Plasmodium falciparum 3D7 infected in human erythrocytes; assay type: functional
Procedure, shortened: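 SI = HepG2 CC50 (72 h MTT) / P. falciparum IC50. […] Cultures were exposed 72 h at 37 °C to compound (DMSO final <0.5%), in duplicate. Growth was read by SYBR Green I lysis fluorescence (ex 497, em 520 nm), from three independent experiments.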

[6] = tested on: Leishmania donovani; assay: Antileishmanial activity against promastigote stage of Leishmania donovani assessed as parasite growth inhibition after 72 hrs by MTT assay; assay type: functional, organism-based
Procedure, shortened: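 L. donovani promastigotes were grown at 27 °C in Schneider's medium with 10% FBS. 1×10^6 log-phase cells/well were exposed to compound from DMSO (final <0.5% v/v) for 72 h at 27 °C, in duplicate. MTT was then added for 6 h, formazan dissolved in DMSO, and A570 read (630 nm reference). IC50 came from non-linear regression, mean of three independent experiments.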

[7] = tested on: Toxoplasma gondii; assay: Antitoxoplasmic activity against tachyzoite stage of Toxoplasma gondii PRU transfected with beta galactosidase infected in HFF assessed as parasite growth inhibition after 96 hrs by colorimetric microtiter assay; assay type: functional
Procedure, shortened: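 Confluent HFF monolayers (1×10^4 seeded) were infected with 2×10^3 PRU-β-Gal tachyzoites for 3 h. Compounds from DMSO (final <0.5%) were then added in triplicate for 96 h at 37 °C. CPRG was added at 500 µM final for 24 h more, then A570 read (630 nm reference). IC50 came from non-linear regression, mean of three experiments.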

[8] = tested on: Salmonella typhimurium; assay: Mutagenicity in Salmonella typhimurium TA97A at 2.5 mM after 1 hr by Ames test in absence of S9 fraction; assay type: toxicity, organism-based; conditions: salmonella enterica subsp. enterica serovar typhimurium, 2500 µM
Procedure, shortened: (§3)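 Tester strains were grown overnight in nutrient broth. 0.1 mL culture was incubated 1 h at 37 °C with shaking with compound (2.5–25 mM DMSO solutions), with or without 4% S9 mix. Top agar was added and the mix plated on Vogel-Bonner agar. Revertants were counted after 48 h at 37 °C in the dark. A twofold rise over spontaneous revertants counts as mutagenic.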

[9] = tested on: Salmonella typhimurium; assay: Mutagenicity in Salmonella typhimurium TA100 at 2.5 mM after 1 hr by Ames test in absence of S9 fraction; assay type: toxicity, organism-based; conditions: salmonella enterica subsp. enterica serovar typhimurium, 2500 µM; procedure, shortened: as §3
[10] = tested on: Salmonella typhimurium; assay: Mutagenicity in Salmonella typhimurium TA97A at 2.5 mM after 1 hr by Ames test in presence of S9 fraction; assay type: toxicity, organism-based; conditions: salmonella enterica subsp. enterica serovar typhimurium, s9, 1 h, 2500 µM
Procedure, shortened: (§4)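 Tester strains were grown overnight in nutrient broth. Top agar was added and the mix plated on Vogel-Bonner agar. Revertants were counted after 48 h at 37 °C in the dark. A twofold rise over spontaneous revertants counts as mutagenic.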

[11] = tested on: Salmonella typhimurium; assay: Mutagenicity in Salmonella typhimurium TA100 at 2.5 mM after 1 hr by Ames test in presence of S9 fraction; assay type: toxicity, organism-based; conditions: salmonella enterica subsp. enterica serovar typhimurium, s9, 1 h, 2500 µM; procedure, shortened: as §4
[12] = Genotoxicity in DNA (unknown origin) incubated for 24 hrs in dark condition by methyl green displacement assay
Procedure, shortened: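 DNA-methyl green (4 mg in 20 mL 0.05 M Tris-HCl pH 7.5 with 7.5 mmol/L MgSO4) was shaken 24 h at 37 °C. It was then added to compound from DMSO (final <0.5%). A630 was read, and read again after 24 h at room temperature in the dark. DC50 is the concentration displacing 50% of methyl green.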

[13] = Inhibition of hemozoin polymerization after 24 hrs by spectroscopic analysis; assay type: functional
Procedure, shortened: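 Hemozoin (4 mM solution in 0.1 M NaOH) was mixed with compound at drug:heme ratios of 1:1 to 8:1, in triplicate. Acetic acid was added to pH 3, and samples were incubated 24 h at 37 °C. Soluble, DMSO-soluble and pellet fractions were separated by centrifugation. Each fraction was quantified at A405 against a hemozoin standard curve. IC50 is 50% decrease in polymerization.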

[14] = Inhibition of Plasmodium falciparum DHFR after 48 hrs
Procedure, shortened: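 Recombinant S. cerevisiae whose own DHFR is replaced by the P. falciparum DHFR domain was used. 1×10^4 cells were grown in YEPD with compound from DMSO (final <0.5%) at 30 °C for 48 h, in duplicate. Growth was read as A660. IC50 (50% growth inhibition) came from non-linear regression.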

[15] = tested on: Plasmodium falciparum; assay: Antiplasmodial activity against multi-drug resistant Plasmodium falciparum K1 infected in human erythrocytes assessed as parasite growth inhibition after 72 hrs by SYBR Green I dye-based fluorescence assay in presence of ascorbic acid; assay type: functional, organism-based; conditions: K1, 72 h
Procedure, shortened: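 Same SYBR Green I 72 h growth assay on the K1 strain (2% haematocrit, 1% parasitaemia, 37 °C, 6% CO2/14% O2/80% N2, DMSO <0.5%), with 800 µM ascorbic acid in the medium as radical trap. Duplicates; artesunate as positive control; IC50 derived.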

[16] = Selectivity index, ratio of CC50 for human HepG2 cells to IC50 for multi-drug resistant Plasmodium falciparum K1 infected in human erythrocytes
[17] = tested on: Plasmodium falciparum; assay: Antiplasmodial activity against multi-drug resistant Plasmodium falciparum K1 after 72 hrs by SYBR Green I dye-based fluorescence assay; conditions: K1, 72 h
[18] = as §1; assay type: cell-based; conditions: HepG2 cells; procedure, shortened: as §2
[19] = tested on: Plasmodium yoelii; assay: Antiplasmodial activity against liver stage of Plasmodium yoelii 17X NL sporozoites infected in human HepG2 cells expressing CD81 after 48 hrs by DAPI staining-based immunofluorescence analysis; assay type: functional, organism-based; conditions: HepG2, 48 h
Procedure, shortened: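 HepG2/CD81 cells were grown in D-MEM with 10% FBS. 25×10^3 cells/well went on collagen-coated wells; after 24 h they received compound and 5000 P. yoelii sporozoites together, then were spun 900 × g for 10 min at 4 °C. Treatment was renewed at 3 h and 24 h. At 48 h cells were methanol-fixed, stained with anti-HSP70 immunofluorescence, and parasites counted by microscopy. IC50 is 50% fewer parasites than in 0.5% DMSO controls.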

[20] = Cytotoxicity against human HepG2 cells expressing CD81 assessed as cell viability after 72 hrs by MTT assay; assay type: cell-based
[21] = Selectivity index, ratio of CC50 for human HepG2 cells expressing CD81 to IC50 for liver stage of Plasmodium yoelii 17X NL sporozoites infected in human HepG2 cells expressing CD81; assay type: functional
[22] = tested on: Plasmodium berghei; assay: Antiplasmodial activity against chloroquine-sensitive Plasmodium berghei NK65 infected in Swiss mouse assessed as reduction in parasitemia at 2.5 mg/kg, ip bid administered for 4 days measured on day 4 by Giemsa staining relative to control; assay type: functional; design: scale not given: the % may be the effect or the level left; conditions: route intraperitoneal
Procedure, shortened: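 Male Swiss mice (20 ± 2 g) were infected on day 0 with 10^7 parasitized cells in 0.9% saline. Groups of 5 were dosed ip at 2.5 mg/kg twice a day from day 0 to day 3.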

[23] = tested on: Plasmodium falciparum; assay: Antiplasmodial activity against multi-drug resistant erythrocytic stage of Plasmodium falciparum K1 isolated from synchronized culture assessed as reduction in parasitemia at 5 X IC50 measured for 8 hrs by spectrophotometric analysis relative to control; assay type: functional; design: scale not given: the % may be the effect or the level left
Procedure, shortened: (§5)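 K1 cultures were synchronized to an 8-h window with 5% D-sorbitol and held in 24-well plates at 0.8% parasitemia and 4% hematocrit. They received 8-h compound pulses (DMSO <0.5%) at successive points of the cycle, then three washes and culture to the ring stage of the next cycle. Fluorescence read at 497/520 nm; % growth inhibition versus DMSO control; chloroquine as positive control.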

[24] = tested on: Plasmodium falciparum; assay: Antiplasmodial activity against multi-drug resistant erythrocytic stage of Plasmodium falciparum K1 isolated from synchronized culture assessed as reduction in parasitemia at 5 X IC50 measured for 32 hrs by spectrophotometric analysis relative to control; assay type: functional; design: scale not given: the % may be the effect or the level left; procedure, shortened: as §5
[25] = Cytotoxicity against human HepG2 cells expressing CD81 assessed as cell viability after 72 hrs by CellTiter-glo assay; assay type: cell-based

Structure (SMILES): Cc1ccc(-c2cc3nc(NC(C)(C)C)[nH]c(=O)c3s2)cc1
- CC50 [1]: 25.6 µM
- CC50 at 24 h [2]: 27.5 µM
- IC50 [3]: 0.14 µM
- IC50 [4]: 0.2 µM
- Ratio CC50/IC50 [5]: 183
- IC50 [6]: > 10 µM
- IC50 [7]: > 10 µM
- Activity [8]: Non-toxic
- Activity [9]: Non-toxic
- Activity [10]: Non-toxic
- Activity [11]: Non-toxic
- DC50 [12]: > 25000 µM
- IC50 [13]: 21600 µM
- IC50 [14]: > 500 µM
- IC50 [15]: 0.2 µM
- Ratio CC50/IC50 [16]: 128

Structure (SMILES): Cc1ccc(-c2cc3nc(NC(C)C)[nH]c(=O)c3s2)cc1
- CC50 [1]: 49.4 µM
- IC50 [3]: 0.247 µM
- IC50 [4]: 0.8 µM
- Ratio CC50/IC50 [5]: 202
- IC50 [6]: > 10 µM
- IC50 [7]: > 10 µM
- Activity [8]: Non-toxic
- Activity [9]: Non-toxic
- Activity [10]: Non-toxic
- Activity [11]: Non-toxic
- DC50 [12]: > 25000 µM
- IC50 [13]: > 25000 µM
- IC50 [14]: > 250 µM
- IC50 [15]: 0.9 µM
- Ratio CC50/IC50 [16]: 62

Structure (SMILES): CN(C)c1nc2cc(-n3cnc4cc(-c5ccc(Cl)cc5)sc4c3=O)ccc2n1CCCN1CCCC1
- IC50 [17]: < 10 µM

Structure (SMILES): CC(C)(C)Nc1nc2cc(-c3ccc(Cl)cc3)sc2c(=O)[nH]1
- CC50 [1]: 15 µM
- IC50 [3]: 0.344 µM
- IC50 [4]: 0.8 µM
- Ratio CC50/IC50 [5]: 44
- IC50 [6]: > 10 µM
- IC50 [7]: > 10 µM
- Activity [8]: Non-toxic
- Activity [9]: Non-toxic
- Activity [10]: Non-toxic
- Activity [11]: Non-toxic
- DC50 [12]: > 25000 µM
- IC50 [13]: > 25000 µM
- IC50 [14]: > 250 µM
- IC50 [15]: 0.8 µM
- Ratio CC50/IC50 [16]: 19

Structure (SMILES): Cc1ccc(-c2cc3nc(NC(C)C)[nH]c(=O)c3s2)cc1.O=C(O)/C=C/C(=O)O
- CC50 at 72 h [18]: 26.9 µM
- IC50 ([3]; Plasmodium falciparum, 3D7, 72 h): 0.182 µM
- IC50 [4]: 0.8 µM
- Ratio CC50/IC50 [5]: 148
- IC50 [19]: 0.12 µM
- CC50 at 72 h [20]: > 111 µM
- Ratio CC50/IC50 [21]: >925
- Ratio CC50/IC50 [16]: 135

Structure (SMILES): CC(C)(C)Nc1nc2cc(-c3ccc(Cl)cc3)sc2c(=O)[nH]1.O=C(O)/C=C/C(=O)O
- CC50 at 72 h [18]: 15.6 µM
- IC50 [3]: 0.168 µM
- IC50 [4]: 0.8 µM
- Ratio CC50/IC50 [5]: 93
- IC50 [19]: 0.06 µM
- CC50 at 72 h [20]: > 120 µM
- Ratio CC50/IC50 [21]: >2000
- Ratio CC50/IC50 [16]: 78

Structure (SMILES): Cc1ccc(-c2cc3nc(NC(C)(C)C)[nH]c(=O)c3s2)cc1.Cl
- CC50 at 72 h [18]: 24 µM
- IC50 [3]: 0.035 µM
- IC50 [4]: 0.045 µM
- Ratio CC50/IC50 [5]: 686
- Activity [22]: 45%
- Activity [23]: 41%
- Activity [24]: 30%
- IC50 [19]: 0.035 µM
- CC50 at 72 h [20]: > 143 µM
- Ratio CC50/IC50 [21]: >4086
- Ratio CC50/IC50 [16]: 533

Structure (SMILES): CCN(CC)CCCC(C)Nc1ccnc2cc(Cl)ccc12 (centres undefined) [CHLOROQUINE]
- CC50 at 24 h [2]: 155 µM
- Activity [22]: 85%
- IC50 [19]: 1.65 µM
- CC50 at 72 h [25]: 1.6 µM
- IC50 [13]: 1460 µM
